Measured values from different studies.
Cell line: HepG2
Read-out: cell growth or viability

SMILES	assay	conditions	IC50
COc1cccc(N=C2SCC(=O)N2c2nnc(-c3ccc(C(F)(F)F)cc3N=C3SCC(=O)N3c3cccc(OC)c3)s2)c1	MTT		80.1 µM
Nc1ncnc2c1ncn2CCN1C(=O)C(=O)c2cc(Cl)ccc21	SRB		5.62 µM
CCCNC(=S)N/N=C/c1cccc2cc3ccccc3nc12	MTT	48 h	> 50 µM
O=C1CS/C(=N\c2cc(C(F)(F)F)ccc2-c2nnc(N3C(=O)CS/C3=N\c3ccc(Cl)cc3)s2)N1c1ccc(Cl)cc1	MTT		48.1 µM
COc1cccc2c1C(=O)c1c(O)c3c(c(O)c1C2=O)C[C@@](O)(C(=O)CO)C[C@@H]3O[C@H]1C[C@H](N)[C@H](O)[C@H](C)O1	MTT	75 h	0.48 µM
CC(=O)OC[C@H]1O[C@@H](n2cc(Cn3c(C(C)=O)nc4ccccc43)nn2)[C@H](OC(C)=O)[C@@H](OC(C)=O)[C@H]1OC(C)=O	LDH	48 h	3.27 µM
CC1=CC(=O)c2ccccc2C1=O	MTT		9.25 µM
CC(C)[C@@H](C)NC(=O)c1cc(-c2cc3ccccc3n2C)cc(C(=O)NCCc2ccccn2)n1	CCK-8		12.7 µM
Cc1c2c(nn1C)CSCc1cc(n(C)n1)CSc1cc(c3ccccc3c1)OCCCc1c(C(=O)O)n(C)c3c-2c(Cl)ccc13	CCK-8		50 µM
COc1cc([C@@H]2c3cc4c(cc3[C@@H](O[C@@H]3O[C@@H]5CO[C@@H](C)O[C@H]5[C@H](O)[C@H]3O)[C@H]3COC(=O)[C@H]23)OCO4)cc(OC)c1O	MTT		44.5 µM
Fc1ccc2c(-c3nnc(Cc4ccccc4)s3)nn(Cc3ccccc3)c2c1		48 h	29.1 µM
O=C1CS/C(=N\c2cc(C(F)(F)F)ccc2-c2nnc(N3C(=O)CS/C3=N\c3cc(O)cc(Br)c3)s2)N1c1cc(O)cc(Br)c1	MTT		70.4 µM
CNC(=S)N/N=C/c1cccc2cc3ccccc3nc12	MTT	48 h	42 µM
C#CCOc1ccc2oc(-c3ccc(OC)cc3)c(C(=O)OCC)c2c1CN1CCCCC1	resazurin		34.5 µM
COc1cccc2c1C(=O)c1c(O)c3c(c(O)c1C2=O)C[C@@](O)(C(=O)CO)C[C@@H]3O[C@H]1C[C@H](N)[C@H](O)[C@H](C)O1	MTT		31.2 µM
O=C(/C=C/c1ccc(F)cc1)c1nc2ccccc2n1Cc1cn([C@@H]2O[C@H](CO)[C@H](O)[C@H](O)[C@H]2O)nn1	LDH	48 h	1.64 µM
O=[N+]([O-])c1ccc(NC(=S)N/N=C/c2cccc3cc4ccccc4nc23)cc1	MTT	48 h	> 50 µM
C#Cc1cccc(Nc2ncnc3cc(OCCOC)c(OCCOC)cc23)c1	LDH	48 h	2.07 µM
FC(F)(F)c1ccc(-c2nnc(-c3nn(Cc4ccc(Cl)cc4Cl)c4ccccc34)o2)cc1		48 h	304 µM
CN1CCC(NC2CCc3[nH]c4c(C(N)=O)ccc(-c5ccccc5Cl)c4c3C2)CC1 (stereo not drawn)		96 h	0.0202 µM
O=C1CS/C(=N\c2cc(C(F)(F)F)ccc2-c2nnc(N3C(=O)CS/C3=N\c3ccc(F)cc3)s2)N1c1ccc(F)cc1	MTT		24.1 µM

SMILES	assay	conditions	IC50
CCOC(=O)c1c(-c2ccc(OC)cc2)oc2ccc(OCc3cn(Cc4ccccc4)nn3)c(CN3CCCCC3)c12	resazurin	18 h	70.5 µM
c1ccc(Cn2nc(-c3ncc(-c4ccccc4)s3)c3ccccc32)cc1		48 h	27.7 µM
CSc1ccccc1-c1cc(C(N)=O)c2[nH]c3c(c2c1)CC(N)CC3 (stereo not drawn)			2.46 µM
C/C(=C\C(=O)N[C@H](C(=O)N1CCC[C@H]1C(=O)N(c1ccccc1)c1ccc(I)cc1)C(C)(C)C)c1ccc(OP(=O)(O)O)cc1	CCK-8		6.09 µM
CC(=O)O[C@@H]1[C@@H](OC(C)=O)[C@H](OC(C)=O)CO[C@H]1n1cc(Cn2c(C(=O)/C=C/c3ccc(F)cc3)nc3ccccc32)nn1	LDH	48 h	1.67 µM
Fc1ccc2c(-c3ncc(-c4ccccc4)o3)nn(Cc3ccccc3)c2c1		48 h	39.9 µM
COc1ccc(C[C@H](N)C(=O)N[C@H]2[C@@H](O)[C@H](n3cnc4c(N(C)C)ncnc43)O[C@@H]2CO)cc1	resazurin	72 h	1.25 µM
COc1ccc(N(Cc2csc(-c3ccccc3)n2)C(=O)CCCCCC(=O)NO)cc1	MTT	72 h	0.12 µM
COc1cccc2c1C(=O)c1c(O)c3c(c(O)c1C2=O)C[C@@](O)(C(=O)CO)C[C@@H]3O[C@H]1C[C@H](N)[C@H](O)[C@H](C)O1		96 h	0.109 µM
c1ccc(-c2noc(-c3nn(Cc4ccncc4)c4ccccc34)n2)cc1		48 h	32.9 µM
CC(=O)O[C@@H]1[C@@H](OC(C)=O)[C@H](OC(C)=O)CO[C@H]1n1cc(Cn2c(C(C)=O)nc3ccccc32)nn1	LDH	48 h	1.65 µM
COc1ccc(N=C2SCC(=O)N2c2nnc(-c3ccc(C(F)(F)F)cc3N=C3SCC(=O)N3c3ccc(OC)cc3)s2)cc1	MTT		70.1 µM
COc1ccc2c(-c3ncc(-c4ccccc4)o3)nn(Cc3ccccc3)c2c1		48 h	89.7 µM
COc1cccc(NC(=S)N/N=C/c2cccc3cc4ccccc4nc23)c1	MTT	48 h	> 50 µM
COc1ccc(N(Cc2csc(-c3ccc(Br)cc3)n2)C(=O)CCCCCC(=O)NO)cc1	MTT	72 h	0.57 µM
N=C(CC(O)c1cc2c(F)cc(F)cc2c2cc(C(F)(F)F)ccc12)Nc1ccc(F)c(F)c1 (stereo not drawn)	neutral red	24 h	7.8 µM
O=C1CS/C(=N\c2ccccc2O)N1c1nnc(-c2ccc(C(F)(F)F)cc2/N=C2\SCC(=O)N2c2ccccc2O)s1	MTT		31.1 µM
c1ccc(Cn2nc(-c3nc(-c4ccccc4)n[nH]3)c3ccccc32)cc1		48 h	60.8 µM
c1ccc(Oc2ccc(Nc3c4c(nc5ccccc35)CCC4)cc2)cc1	resazurin	72 h	9.45 µM
Clc1ccc(Cn2nc(-c3nc(-c4ccccc4)no3)c3ccccc32)c(Cl)c1		48 h	59.9 µM
CC(C)c1nc(N(C)S(C)(=O)=O)nc(-c2ccc(F)cc2)c1/C=C/[C@@H](O)C[C@@H](O)CC(=O)O	MTT	24 h	59.1 µg/mL
